PMC12079426 (RSC Advances, 2025)
Where “and” joins values, the source holds several entries; their conditions need not be identical. Equal entries are not always repeated.

Experiments:
Type in all cases: in vivo
[1] = system: female Swiss albino mice; assay: Tail Suspension Test; conditions: percentage decrease in duration of immobility compared to disease control
Outline: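 Female Swiss albino mice (20–23 g) received standard or test compound 30 min before testing. Each mouse was hung by the tail from a hook in a three-sided chamber, 50 cm above the surface. Total immobility was recorded over a 10-min session and reported as mean ± SEM.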

[2] = system: female Swiss albino mice; assay: Forced Swim Test; conditions: percentage decrease in duration of immobility compared to disease control
Outline: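 Female Swiss albino mice (20–23 g) were dosed 30 min before testing: saline 10 mL/kg (control), fluoxetine 10 mg/kg (standard), or test compound 100 mg/kg. Two 10-min swim sessions ran 24 h apart (pre-test, then test). Water was at 23 ± 1 °C, deep enough that hind legs could not touch bottom, and changed after each trial. Immobility duration reported as mean ± SEM.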

[3] = system: female Swiss albino mice; assay: Acute oral toxicity study; conditions: individual mice; for Body weight Day 0: pre-administration fasting weight
Outline: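 Female Swiss albino mice (20–23 g) kept at 22 ± 3 °C, 50–65% humidity, 12 h light/dark. OECD 423 stepwise design, three mice per step: 300 mg/kg, then 2000 mg/kg. Test compound was given in distilled water by oral intubation needle. Feed was withheld 3–4 h before and 2 h after dosing. Fasting weight was taken pre-dose, then on days 7 and 14.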

COc1c(/C=C/C(=O)c2ccc(-n3ccc4ccccc43)cc2)c(C)nn1-c1ccccc1 [14d, (E)-1-(4-(1H-Indol-1-yl)phenyl)-3-(5-methoxy-3-methyl-1-phenyl-1H-pyrazol-4-yl)prop-2-en-1-one]
DID (%) Tail suspension test [1]: 5.57% | DID (%) Forced swim test [2]: 13.62%

Cc1nn(-c2ccccc2)c(-n2nnc3ccccc32)c1/C=C/C(=O)c1ccc(-n2cccc2)cc1 [15c, (E)-3-(5-(1H-Benzo[d][1,2,3]triazol-1-yl)-3-methyl-1-phenyl-1H-pyrazol-4-yl)-1-(4-(1H-pyrrol-1-yl)phenyl)prop-2-en-1-one]
DID (%) Tail suspension test [1]: 14.60% | DID (%) Forced swim test [2]: 22.99%

Cc1nn(-c2ccccc2)c(N2CCOCC2)c1/C=C/C(=O)c1ccc(-n2ccc3ccccc32)cc1 [14b, (E)-1-(4-(1H-Indol-1-yl)phenyl)-3-(3-methyl-5-morpholino-1-phenyl-1H-pyrazol-4-yl)prop-2-en-1-one]
DID (%) Tail suspension test [1]: 1.92% | DID (%) Forced swim test [2]: 2.22%

Cc1nn(-c2ccccc2)c(N2CCCCC2)c1/C=C/C(=O)c1ccc(-n2cccc2)cc1 [15a, (E)-1-(4-(1H-Pyrrol-1-yl)phenyl)-3-(3-methyl-1-phenyl-5-(piperidin-1-yl)-1H-pyrazol-4-yl)prop-2-en-1-one]
DID (%) Tail suspension test [1]: 4.50% | DID (%) Forced swim test [2]: 6.55%

Cc1nn(-c2ccccc2)c(-n2nnc3ccccc32)c1/C=C/C(=O)c1ccc(-n2c3ccccc3c3ccccc32)cc1 [13c, (E)-3-(5-(1H-Benzo[d][1,2,3]triazol-1-yl)-3-methyl-1-phenyl-1H-pyrazol-4-yl)-1-(4-(9H-carbazol-9-yl)phenyl)prop-2-en-1-one]
Body weight Day 7 ([3]; Step I 300 mg kg^−1 oral): 26.5 g | Body weight Day 14 ([3]; Step I 300 mg kg^−1 oral): 31 g and 30 g | Body weight Day 0 ([3]; Step I 300 mg kg^−1 oral): 22.5 g and 23.5 g and 21.5 g | Body weight Day 7 ([3]; Step II 2000 mg kg^−1 oral): 28 g and 28.5 g and 29.5 g | Body weight Day 14 ([3]; Step II 2000 mg kg^−1 oral): 33.5 g and 34.5 g | Body weight Day 0 ([3]; Step II 2000 mg kg^−1 oral): 22 g and 23.5 g | DID (%) Tail suspension test [1]: 34.67% | DID (%) Forced swim test [2]: 35.63%

COc1c(/C=C/C(=O)c2ccc(-n3cccc3)cc2)c(C)nn1-c1ccccc1 [15d, (E)-1-(4-(1H-Pyrrol-1-yl)phenyl)-3-(5-methoxy-3-methyl-1-phenyl-1H-pyrazol-4-yl)prop-2-en-1-one]
DID (%) Tail suspension test [1]: 16.24% | DID (%) Forced swim test [2]: 22.53%

CNCCC(Oc1ccc(C(F)(F)F)cc1)c1ccccc1 (stereo not shown) [Fluoxetine, reference compound]
DID (%) Tail suspension test [1]: 59.67% | DID (%) Forced swim test [2]: 56.17%

Cc1nn(-c2ccccc2)c(N2CCOCC2)c1/C=C/C(=O)c1ccc(-n2c3ccccc3c3ccccc32)cc1 [13b, (E)-1-(4-(9H-Carbazol-9-yl)phenyl)-3-(3-methyl-5-morpholino-1-phenyl-1H-pyrazol-4-yl)prop-2-en-1-one]
Body weight Day 7 ([3]; Step I 300 mg kg^−1 oral): 26.5 g and 29 g and 29.5 g | Body weight Day 14 ([3]; Step I 300 mg kg^−1 oral): 32.5 g and 36 g and 34.5 g | Body weight Day 0 ([3]; Step I 300 mg kg^−1 oral): 23.5 g and 24 g | Body weight Day 7 ([3]; Step II 2000 mg kg^−1 oral): 27.5 g and 30.5 g and 27 g | Body weight Day 14 ([3]; Step II 2000 mg kg^−1 oral): 32 g and 34.5 g | Body weight Day 0 ([3]; Step II 2000 mg kg^−1 oral): 23 g and 24.5 g and 21.5 g | DID (%) Tail suspension test [1]: 11.30% | DID (%) Forced swim test [2]: 23.47%

Cc1nn(-c2ccccc2)c(-n2nnc3ccccc32)c1/C=C/C(=O)c1ccc(-n2ccc3ccccc32)cc1 [14c, (E)-3-(5-(1H-Benzo[d][1,2,3]triazol-1-yl)-3-methyl-1-phenyl-1H-pyrazol-4-yl)-1-(4-(1H-indol-1-yl)phenyl)prop-2-en-1-one]
DID (%) Tail suspension test [1]: 9.60% | DID (%) Forced swim test [2]: 17.90%

Cc1nn(-c2ccccc2)c(N2CCOCC2)c1/C=C/C(=O)c1ccc(-n2cccc2)cc1 [15b, (E)-1-(4-(1H-Pyrrol-1-yl)phenyl)-3-(3-methyl-5-morpholino-1-phenyl-1H-pyrazol-4-yl)prop-2-en-1-one]
DID (%) Tail suspension test [1]: 5.74% | DID (%) Forced swim test [2]: 11.56%

COc1c(/C=C/C(=O)c2ccc(-n3c4ccccc4c4ccccc43)cc2)c(C)nn1-c1ccccc1 [13d, (E)-1-(4-(9H-Carbazol-9-yl)phenyl)-3-(5-methoxy-3-methyl-1-phenyl-1H-pyrazol-4-yl)prop-2-en-1-one]
DID (%) Tail suspension test [1]: 8.55%

Cc1nn(-c2ccccc2)c(N2CCCCC2)c1/C=C/C(=O)c1ccc(-n2c3ccccc3c3ccccc32)cc1 [13a, (E)-1-(4-(9H-Carbazol-9-yl)phenyl)-3-(3-methyl-1-phenyl-5-(piperidin-1-yl)-1H-pyrazol-4-yl)prop-2-en-1-one]
Body weight Day 7 ([3]; Step I 300 mg kg^−1 oral): 28 g and 26.5 g and 29 g | Body weight Day 14 ([3]; Step I 300 mg kg^−1 oral): 32 g and 33 g and 34.5 g | Body weight Day 0 ([3]; Step I 300 mg kg^−1 oral): 22.5 g and 21.5 g and 25 g | Body weight Day 7 ([3]; Step II 2000 mg kg^−1 oral): 29.5 g and 29 g and 30 g | Body weight Day 14 ([3]; Step II 2000 mg kg^−1 oral): 33 g and 32.5 g and 35 g | Body weight Day 0 ([3]; Step II 2000 mg kg^−1 oral): 24 g and 23.5 g | DID (%) Tail suspension test [1]: 5.74% | DID (%) Forced swim test [2]: 24.92%

Cc1nn(-c2ccccc2)c(N2CCCCC2)c1/C=C/C(=O)c1ccc(-n2ccc3ccccc32)cc1 [14a, (E)-1-(4-(1H-Indol-1-yl)phenyl)-3-(3-methyl-1-phenyl-5-(piperidin-1-yl)-1H-pyrazol-4-yl)prop-2-en-1-one]
DID (%) Tail suspension test [1]: 2.58% | DID (%) Forced swim test [2]: 16.61%
